According to ChEMBL document CHEMBL3272346, “Vinyl ethers of choline and congeners” (1976):
Calls of active or inactive are those of the source. The calls are words filed in the database; no cut-off is given here.

How the values were obtained:
[1] = test system: Canis familiaris; assay: Increase in blood pressure in hexamethonium bromide-pretreated anesthetized dog at 0.3 to 0.6 mg/kg; type: functional, organism-based; conditions: Canis lupus familiaris
How it was run: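 In atropine sulfate-pretreated (0.5 mg/kg) anesthetized dogs, compounds were given intravenously at 0.3 and 0.6 mg/kg. Femoral arterial pressor responses were measured after pretreatment with hexamethonium bromide, 10 mg/kg, given intravenously.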

[2] = test system: Canis familiaris; assay: Decrease in blood pressure in dog at 1 to 4 ug/kg relative to acetylcholine
[3] = test system: Canis familiaris; assay: Increase in blood pressure in atropine sulfate-pretreated anesthetized dog at 0.3 to 0.6 mg/kg relative to acetylcholine; type: functional, Canis lupus familiaris; conditions: dose mg/kg 0.3-0.6
How it was run: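 Dogs were pretreated with atropine sulfate (0.5 mg/kg) and given compounds or acetylcholine at 0.3 and 0.6 mg/kg, rapidly into the right femoral vein in randomized order. Pressor responses were recorded from the left femoral artery by transducer. Relative potencies with 95% confidence intervals were calculated by Finney's method on molar cation amounts.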

[4] = species: Cavia porcellus; assay: Agonist activity at muscarinic acetylcholine receptor in guinea pig ileum assessed as muscle contraction at 2.5 to 10 ng/ml relative to acetylcholine
[5] = species: Cavia porcellus; assay: […] at muscarinic acetylcholine receptor in guinea pig ileum assessed as muscle contraction in presence of 0.2 mg/l atropine sulfate; type: tissue-based
How it was run: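 Contractions of a guinea pig ileum segment (animals 300-600 g, tissue taken just before the ileocecal valve) were evoked by added drug. Atropine sulfate was present at 0.2 mg/l to test antagonism of the responses.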

[6] = test system: Canis familiaris; assay: Increase in blood pressure in dog at 0.2 mg/kg; type: functional, organism-based; set-up: dose 0.2 mg/kg; conditions: Canis lupus familiaris
How it was run: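 Dogs anesthetized with barbital sodium (250 mg/kg) and pretreated with atropine sulfate (0.5 mg/kg). Agents given rapidly into the right femoral vein in randomized order. Left femoral arterial pressure recorded by transducer. Pressor responses were also tested after intravenous hexamethonium bromide pretreatment (10 mg/kg). Potency is relative to acetylcholine, computed on molar cation amounts by Finney's method with 95% confidence intervals.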

[7] = test system: Canis familiaris; assay: Increase in blood pressure in atropine sulfate-pretreated anesthetized dog at 2 mg/kg; type: functional, organism-based; set-up: dose 2 mg/kg; conditions: Canis lupus familiaris

Row | Compound | Activity [1] | fold change (FC) [2] | fold change (FC) [3] | fold change (FC) [4] | Activity [5] | Activity [6] | Activity [7]
1 | CCOCC[N+](C)(C)C.[I-] | inactive | 1.03 | 0.9 | 0.15 | inactive | – | –
2 | C=COCC[N+](C)(C)C.[I-] | inactive | 1.13 | 1.93 | 0.09 | inactive | – | –
3 | CN1C2CCC1CC(OC(=O)C(CO)c1ccccc1)C2 (centres undefined) | – | – | – | – | – | Active | –
4 | C=COCC(C)[N+](C)(C)C.[I-] (racemic) | inactive | 0.06 | 3.74 | 0.001 | inactive | – | –
5 | C=COC(C)C[N+](C)(C)C.[I-] (racemic) | – | 0.74 | – | 0.02 | inactive | – | inactive
6 | CCOCC(C)[N+](C)(C)C.[I-] (racemic) | inactive | 0.08 | 1.13 | 0.003 | inactive | – | –
7 | CCOC(C)C[N+](C)(C)C.[I-] (racemic) | – | 0.64 | – | 0.03 | inactive | – | inactive
